# Measured values reported in article PMC8052301 (Biochemical and biophysical research communications, 2021).
# Ends that are not written are not given here. * marks the point of attachment. FITC = O=C1OC2(c3ccc(O)cc3Oc3cc(O)ccc32)c2ccc(NC(=S)*)cc21; Ahx = NCCCCCC(=O)O
# T1: HS-Bok (Mus musculus, UniProt O35425)
# T1 sequence (O35425 1-213): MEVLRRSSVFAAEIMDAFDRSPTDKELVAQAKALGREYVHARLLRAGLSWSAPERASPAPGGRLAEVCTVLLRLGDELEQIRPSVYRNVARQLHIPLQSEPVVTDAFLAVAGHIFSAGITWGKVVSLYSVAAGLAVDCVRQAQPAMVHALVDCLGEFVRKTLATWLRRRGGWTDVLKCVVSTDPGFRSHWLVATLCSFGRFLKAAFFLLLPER
# B1: 3F-Bok^ΔTM: contains amino acids 1-187 of Bok (protein)
# chain: MEVLRRSSVFAAEIMDAFDRSPTDKELVAQAKALGREYVHARLLRAGLSWSAPERASPAPGGRLAEVCTVLLRLGDELEQIRPSVYRNVARQLHIPLQSEPVVTDAFLAVAGHIFSAGITWGKVVSLYSVAAGLAVDCVRQAQPAMVHALVDCLGEFVRKTLATWLRRRGGWTDVLKCVVSTDPGFR
# modifications: left off: 3xFlag, N-terminal, kept
# B2: HS-Bok: bacterially expressed, His-sumo (HS) tagged mouse Bok (protein, UniProt O35425 1-213, looked up)
# Bcl-2-related ovarian killer …: T1 sequence (O35425 1-213)
# modifications: His-SUMO tag
# B3: 3F-Bok^WT: Bok from mouse tagged at the N-terminus with a 3xFlag epitope (protein)
# chain: T1 sequence (O35425 1-213)
# modifications: left off: 3xFlag, N-terminal, kept
# Assays:
# IP3R1 = settings: ref [3]; cited from earlier work
# HS-Bok = target: T1, HS-Bok; test: Fluorescence polarization; type: binding; settings: FP, PBS pH 7.4 / 0.1% BSA
# HS-HA = test: FP of FITC-conjugated peptide with negative control HS-HA; type: binding; settings: PBS pH 7.4 / 0.1% BSA, FITC-IP3R1^1898-1940
# HEK-3KO cells = test: Cellular fractionation into cytosol and crude membrane, immunoblot; type: cell-based; settings: for localization on co-expression of IP3R1-HA^WT and 3F-Bok^WT: IP3R1-HA^WT and 3F-Bok^WT co-expressed; for localization, expressed alone: cytosol / membrane fractions
# How it was run: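 HEK-3KO cells are PEI-transfected (1-2 μg cDNA) with tagged mouse constructs, harvested in ice-cold homogenization buffer and sonicated. They are then spun at 20,000xg for 60 min at 4°C. The supernatant gives the cytosol fraction, and the pellet, resuspended in buffer, gives crude membranes. Fractions go through SDS-PAGE and ECL immunoblot, with transaldolase as the cytosol marker and Hrd1 as the membrane marker.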
# 3F-Bok^WT = test: Anti-HA IP of IP3R1-HA constructs and co-IP of 3F-Bok^WT from HEK-3KO cells; type: cell-based, mouse; settings: IP3R1-HA and 3F-Bok co-transfected, immunoblot
# How it was run: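 Cotransfection uses full-length C-terminally HA-tagged mouse IP3R1 and N-terminally 3xFlag-tagged mouse Bok, with 1-2 μg cDNA and PEI, in HEK-3KO cells seeded at 6-8x10^5/well and transfected ~24 h later. Rabbit anti-HA precipitates from lysates. Blots of precipitates and inputs are probed with mouse anti-HA and anti-Bok, with p97 as input loading control. Detection is by ECL after SDS-PAGE and nitrocellulose transfer.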
# 3F-Bok^ΔTM = test: Anti-HA IP and co-IP of TM domain-lacking constructs from HEK-3KO cells; type: cell-based, mouse; settings: immunoblot
# How it was run: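 HEK-3KO cells (6-8x10^5/well) are transfected ~24 h after seeding with 1-2 μg cDNA using PEI. Constructs are mouse IP3R1 with a C-terminal HA tag, truncated to aa 1-2264, and mouse Bok with an N-terminal 3xFlag tag, truncated to aa 1-187. Lysates are immunoprecipitated with rabbit anti-HA. Samples are heated (37°C 30 min or boiled 5 min), run on SDS-PAGE, blotted to nitrocellulose and detected by ECL. p97 is the input loading control.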
# [1] = target: FITC-IP3R1^1898-1940 (mouse) (UniProt P11881); test: fluorescence polarisation
# [2] = target: FITC-IP3R1^1898-1929 (mouse) (UniProt P11881); test: fluorescence polarisation
# [3] = target: FITC-IP3R1^1904-1940 (mouse) (UniProt P11881); test: fluorescence polarisation
# HS-IP3R1 = type: binding, mouse; settings: PBS / 0.1% BSA, 16h at 4°C, anti-IP3R1^1884-1903 IP, immunoblot
# How it was run: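 His-SUMO-tagged mouse Bok and IP3R1 fragments, plus an HA-tag control, are expressed in E. coli BL21-CodonPlus(DE3)-RIPL. Cells are grown at 37°C to OD600 ~0.6, then induced with 1 mM IPTG for ~18 h at 16°C. Protein is purified on Ni-NTA in pH 7.4 phosphate buffer and eluted with 400 mM imidazole. Mixtures are immunoprecipitated with rabbit anti-IP3R1 (aa 1884-1903) and probed by immunoblot.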
molecule,measurement,setting,value
Bcl-2: Bcl-2 family protein reported to interact with IP3Rs,strength of interaction with IP3R1 relative to Bok,IP3R1,much less strongly than Bok
{FITC-Ahx}-KKAKEPTTQITEEVRDQLLEASAATRKAFTTFRREADPDDHYQ (N-terminus assumed) [FITC-IP3R1^1898-1940],binding to HS-Bok (in words),HS-Bok,bound with high affinity
same,binding to HS-HA (in words),HS-HA,but not negative control HS-HA
IP3R1-HA^WT: mouse IP3R1 tagged at the C-terminus with an HA epitope,localization on co-expression of IP3R1-HA^WT and 3F-Bok^WT,HEK-3KO cells,the same localization is maintained
same,"localization, expressed alone",HEK-3KO cells,localize completely to membranes
same,co-IP of 3F-Bok^WT,3F-Bok^WT,allowed for efficient co-IP of 3F-Bok^WT
IP3R1-HA^Δ1909-1941: IP3R1-HA construct with the largest deletion,co-IP of 3F-Bok^WT,3F-Bok^WT,did not co-IP 3F-Bok^WT
"IP3R1-HA^Δ1916-1917: IP3R1-HA deletion mutant, Bok binding-deficient",co-IP of 3F-Bok^WT,3F-Bok^WT,failed to co-IP 3F-Bok^WT
IP3R1-HA^Δ1917: IP3R1-HA deletion mutant,co-IP of 3F-Bok^WT,3F-Bok^WT,failed to co-IP 3F-Bok^WT
IP3R1-HA^Δ1920-1921: IP3R1-HA deletion mutant,co-IP of 3F-Bok^WT,3F-Bok^WT,failed to co-IP 3F-Bok^WT
"IP3R1-HA^ΔTM, Δ1916-1917: lacks TM domains and the ability to bind Bok",localization upon co-transfection of 3F-Bok^WT,HEK-3KO cells,an effect not seen
IP3R1-HA^ΔTM: contains amino acids 1-2264 of IP3R1,localization upon co-transfection of 3F-Bok^WT,HEK-3KO cells,becomes more membrane-associated
same,"localization, expressed alone",HEK-3KO cells,predominantly cytosolic
same,co-IP of cytosolic 3F-Bok^ΔTM and IP3R1-HA^ΔTM,3F-Bok^ΔTM,strongly co-IP
Bcl-xL: Bcl-2 family protein reported to interact with IP3Rs,strength of interaction with IP3R1 relative to Bok,IP3R1,much less strongly than Bok
"FITC-IP3R1^1907-1921: shorter peptide which encompasses just the ANCHOR2 ""peak"" shown in Figure 1C (ITEEVRDQLLEASAA; also: FITC-conjugated, position not given here)",binding to HS-Bok (in words),HS-Bok,does not bind to HS-Bok at all
HS-Bok (from UniProt O35425 1-213) (natural protein),Kd,[1],64 nM
same,Kd,[2],265 nM
same,Kd,[3],398 nM
B1,"localization, expressed alone",HEK-3KO cells,predominantly cytosolic
B2,co-IP with HS-IP3R1,HS-IP3R1,strong co-IP
B3,localization on co-expression of IP3R1-HA^WT and 3F-Bok^WT,HEK-3KO cells,"the same localization is maintained, with an increase in Bok expression level"
same,"localization, expressed alone",HEK-3KO cells,localize completely to membranes
